{"data": "Measured values from different studies", "CDK4 with cyclin D1": "Cyclin-dependent kinase 4, with cyclin D1 (CDK4, Homo sapiens, UniProt P11802)", "CDK4": "Cyclin-dependent kinase 4 (CDK4, Homo sapiens, UniProt P11802)", "CDK4 with cyclin D3": "Cyclin-dependent kinase 4, with cyclin D3 (CDK4, Homo sapiens, UniProt P11802)", "note": "Compare with care: the assays were run in different laboratories."}
{"SMILES": "O=C(c1ccc(Nc2ncc(Cl)c(-c3ccc(Cl)s3)n2)cc1)N1CCC(N2CCCC2)CC1", "target": "CDK4 with cyclin D1", "effect on": "binding", "technique": "competition with immobilised ligand", "tested at": "1 µM", "remaining binding": "0.1%"}
{"SMILES": "COc1cc(-c2cn(C3CCc4ccccc4N(CC(F)(F)F)C3=O)nn2)ccc1-n1ccc(C)n1 (stereo not drawn)", "target": "CDK4", "effect on": "cell-free assay", "technique": "competition with immobilised ligand", "tested at": "1 µM", "remaining binding": "53%"}
{"SMILES": "COc1cnc(Nc2cccc(S(N)(=O)=O)c2)nc1N1CCN(c2ccccc2)CC1", "target": "CDK4", "effect on": "binding", "technique": "competition with immobilised ligand", "tested at": "1 µM", "remaining binding": "76%"}
{"SMILES": "O=C(Nc1c[nH]nc1C(=O)NC1CCNCC1)c1cc(F)cc(F)c1", "target": "CDK4 with cyclin D1", "effect on": "binding", "technique": "competition with immobilised ligand", "tested at": "1 µM", "remaining binding": "66%"}
{"SMILES": "N[C@@H]1CCN(c2nccc(-c3cnn4ncccc34)n2)C1", "target": "CDK4 with cyclin D1", "effect on": "binding", "tested at": "1 µM", "remaining binding": "100%"}
{"SMILES": "C=CC(=O)N1CCC(C(=O)NCC(=O)N2CCN(c3nc(-c4cnc(N)nc4C(F)F)nc(N4CCOCC4)n3)CC2)CC1", "target": "CDK4 with cyclin D1", "effect on": "binding", "technique": "competition with immobilised ligand", "tested at": "1 µM", "remaining binding": "83%"}
{"SMILES": "CNC(=O)[C@@H]1CC[C@@H](n2c(-c3ccc4cnccc4c3)nc3ccc(C(=O)NCc4cccc(C(N)=O)c4)cc32)C1", "target": "CDK4", "effect on": "binding", "technique": "competition with immobilised ligand", "tested at": "1 µM", "remaining binding": "100%"}
{"SMILES": "CN(C)c1ncc(F)c(-c2cnn3ncccc23)n1", "target": "CDK4 with cyclin D3", "effect on": "binding", "tested at": "1 µM", "remaining binding": "91%"}
{"SMILES": "C[C@@H]1CN(c2cc(-c3nn(C)c4ccc(OC5(C)CC5)cc34)ncn2)C[C@H](C)O1", "target": "CDK4 with cyclin D3", "effect on": "cell-free assay", "technique": "competition with immobilised ligand", "tested at": "1 µM", "remaining binding": "71%"}
{"SMILES": "c1cnn2ncc(-c3ccnc(N4CCC45COC5)n3)c2c1", "target": "CDK4", "effect on": "binding", "tested at": "1 µM", "remaining binding": "78%"}
{"SMILES": "O=C(NCCCN1CCOCC1)c1ccc(Nc2ncc(Cl)c(-c3ccc(Cl)s3)n2)cc1", "target": "CDK4 with cyclin D3", "effect on": "binding", "technique": "competition with immobilised ligand", "tested at": "1 µM", "remaining binding": "8.4%"}
{"SMILES": "C[C@H](c1ccc(F)cc1)N(Cc1cccc(C(=O)O)c1)C(=O)c1cnc2ccccc2c1", "target": "CDK4 with cyclin D1", "effect on": "cell-free assay", "technique": "competition with immobilised ligand", "tested at": "1 µM", "remaining binding": "100%"}
{"SMILES": "O=C(NCC1CCOCC1)c1n[nH]cc1NC(=O)c1c(F)cccc1F", "target": "CDK4 with cyclin D3", "effect on": "binding", "technique": "competition with immobilised ligand", "tested at": "1 µM", "remaining binding": "20%"}
{"SMILES": "O=C(c1ccc(Nc2nccc(-c3cc4ccccc4s3)n2)cc1)N1CCC(N2CCCC2)CC1", "target": "CDK4 with cyclin D1", "effect on": "binding", "technique": "competition with immobilised ligand", "tested at": "1 µM", "remaining binding": "25%"}
{"SMILES": "Nc1ncc2c(n1)-c1c([nH]c3ccc(C#CC4CC4)cc13)CCCC2", "target": "CDK4 with cyclin D1", "effect on": "binding", "technique": "competition with immobilised ligand", "tested at": "1 µM", "remaining binding": "93%"}
{"SMILES": "CCN1CCN(Cc2ccc(C(=O)Nc3ccc(C)c(Oc4ccc5c(c4)CC(=O)N5)c3)cc2C(F)(F)F)CC1", "target": "CDK4 with cyclin D3", "effect on": "binding", "technique": "competition with immobilised ligand", "tested at": "1 µM", "remaining binding": "100%"}
{"SMILES": "CN(c1nccc(-c2cnn3ncccc23)n1)C1CC1", "target": "CDK4", "effect on": "binding", "tested at": "1 µM", "remaining binding": "100%"}
{"SMILES": "COc1cnc(Nc2cccc(S(N)(=O)=O)c2)nc1N1CCN(c2ccccc2)C(=O)C1", "target": "CDK4", "effect on": "binding", "technique": "competition with immobilised ligand", "tested at": "1 µM", "remaining binding": "99%"}
{"SMILES": "COc1ncc2cc3ccccc3nc2c1C#N", "target": "CDK4 with cyclin D3", "effect on": "cell-free assay", "technique": "competition with immobilised ligand", "tested at": "5 µM", "remaining binding": "100%"}
{"SMILES": "C[C@@H]1CCN(c2nccc(-c3cnn4ncccc34)n2)C1", "target": "CDK4 with cyclin D1", "effect on": "binding", "tested at": "1 µM", "remaining binding": "88%"}
{"SMILES": "CNC(=O)c1ccc(Nc2ncc(C(F)(F)F)c(NCc3nccnc3N(C)S(C)(=O)=O)n2)cc1", "target": "CDK4", "effect on": "cell-free assay", "technique": "competition with immobilised ligand", "tested at": "0.1 µM", "remaining binding": "100%"}
{"SMILES": "Cc1cnc(Nc2ccc(C(=O)N3CCC(N4CCCC4)CC3)cc2)nc1-c1cc2ccccc2s1", "target": "CDK4 with cyclin D1", "effect on": "binding", "technique": "competition with immobilised ligand", "tested at": "1 µM", "remaining binding": "1.7%"}
{"SMILES": "C[C@@H](c1ccc(-n2cnc3c(N)ncnc32)cc1)N1CCc2nn(C)c(Cc3ccccc3)c2C1=O", "target": "CDK4 with cyclin D1", "effect on": "binding", "technique": "competition with immobilised ligand", "tested at": "0.1 µM", "remaining binding": "73%"}
{"SMILES": "FC(F)(F)Oc1cccc(-c2cnc3ccc(-c4ccncc4)nn23)c1", "target": "CDK4 with cyclin D3", "effect on": "cell-free assay", "technique": "competition with immobilised ligand", "tested at": "5 µM", "remaining binding": "57%"}
{"SMILES": "O=C(c1ccc(Nc2ncc(Cl)c(-c3cc4ccccc4s3)n2)cc1)N1CCC(N2CCCC2)CC1", "target": "CDK4 with cyclin D3", "effect on": "binding", "technique": "competition with immobilised ligand", "tested at": "1 µM", "remaining binding": "0.8%"}
{"SMILES": "CNCc1ccccc1-c1csc([C@H](C)Nc2nc(C)nc3cc(OC)c(OC)cc23)c1", "target": "CDK4 with cyclin D3", "effect on": "cell-free assay", "technique": "competition with immobilised ligand", "tested at": "1 µM", "remaining binding": "96%"}
{"SMILES": "O=C(NCCCN1CCOCC1)c1ccc(Nc2nccc(-c3cc4ccccc4s3)n2)cc1", "target": "CDK4 with cyclin D3", "effect on": "binding", "technique": "competition with immobilised ligand", "tested at": "1 µM", "remaining binding": "72%"}
{"SMILES": "Cc1nccc(COC(=O)N2C[C@@H]3[C@@H](CNC(=O)c4ccc5[nH]nnc5c4)[C@@H]3C2)n1", "target": "CDK4 with cyclin D3", "effect on": "cell-free assay", "technique": "competition with immobilised ligand", "tested at": "1 µM", "remaining binding": "78%"}
{"SMILES": "c1cncc(-c2cccc(Nc3nccc(NC4CCCCC4)n3)c2)c1", "target": "CDK4 with cyclin D1", "effect on": "binding", "technique": "competition with immobilised ligand", "tested at": "10 µM", "remaining binding": "100%"}
{"SMILES": "CC1CCCN1c1nccc(-c2cnn3ncccc23)n1 (stereo not drawn)", "target": "CDK4 with cyclin D3", "effect on": "binding", "tested at": "1 µM", "remaining binding": "100%"}
{"SMILES": "CCCCN(CCCC)C(=O)CN1C[C@@H](c2cc(OC)c3c(c2)OCO3)[C@H](C(=O)O)[C@H]1CC(C)(C)CCC", "target": "CDK4", "effect on": "cell-free assay", "technique": "competition with immobilised ligand", "tested at": "1 µM", "remaining binding": "100%"}
{"SMILES": "CN(C)c1nccc(-c2cnn3ncccc23)n1", "target": "CDK4 with cyclin D3", "effect on": "binding", "tested at": "1 µM", "remaining binding": "100%"}
{"SMILES": "CN(C)CC#Cc1ccc(OCCCc2sc(N3CCc4cccc(C(=O)Nc5nc6ccccc6s5)c4C3)nc2C(=O)O)c(F)c1", "target": "CDK4", "effect on": "cell-free assay", "technique": "competition with immobilised ligand", "tested at": "1 µM", "remaining binding": "100%"}
